Ecoli rRNA inh = reduced GFP signal of wild-type E. coli, primary screen, bacterial rRNA inhibitor project, GFP/RFP fluorescence, OD600, single point | 350,000 compounds, 1.6% hits | AID 720706, 2013 | GFP signal change (wild-type ribosome), % (test concentration not listed) | E. coli WT GFP vs humanized-ribosome RFP mutants, 24 h; hits give low values; DMSO median 0, no signal -100;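 active = significant combined selectivity score with lowered wild-type GFP, culture density cut under 30%, mutant RFP and density less affected; inactive = any of these conditions unmet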
HIV Env fusion = inhibitors of HIV-1 Env-driven cell-cell fusion, primary screen, HeLa-JRFL effector, CEM21 target cells, luciferase. inhibition, % at 12.3 µM. AID 651610, 2012. 360,000 compounds, 1.1% hits;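 active = mean replicate inhibition score of at least 50 and every replicate individually at or above 50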;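 also: 0% = plate neutral controls and 100% = maraviroc near 300 nM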
FN deposit inh = inhibitors of fibronectin matrix deposition, primary screen, AH1F cells, Alexa488-fibronectin fluorescence, plate reader | AH1F fibroblasts, overnight | inhibition, % at 12.6 µM | 350,000 compounds, 0.086% hits;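 active = mean inhibition across replicates of 30% or more, regardless of how many single replicates reach that level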;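 also: positive control wells lacked labelled fibronectin entirely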
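Measured by – fluorescence 485/525 nm · System – AH1F fibroblast monolayer, labelled fibronectin deposition · Amount – 10000 cells per well · Buffer or medium – serum-reduced DMEM (2% serum) · Doses – single dose, pinned · Also added – fluorescent fibronectin at 24 nM final · Schedule – 1 h cell attachment, overnight exposure to compound and label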
PvdQ acylase = P. aeruginosa PvdQ acylase inhibitors, primary screen, biochemical, fluorescence, plate reader and imaging, single point; PvdQ acylase [Pseudomonas aeruginosa LESB58]; purified PvdQ acylase; inhibition, % at 10 µM; 340,000 compounds, 0.063% hits; AID 488965, 2010; in the data active = inhibition above about 30%, passing the limit was not always enough;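 also: 0% = vehicle neutral wells and 100% = reference inhibitor wells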
PDI inh = inhibitors of human PDI, primary screen, biochemical, turbidity, single point, plate reader; Protein disulfide-isomerase (Homo sapiens), P07237; PDI insulin aggregation turbidity, A650, 90 min; inhibition, % at 10 µM; 350,000 compounds, 0.052% hits;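 active = mean inhibition across replicates of 30% or more, whatever share of single replicates reach that level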
ERp5 inh = inhibitors of ERp5-driven insulin aggregation, primary screen, biochemical, turbidity, absorbance 650 nm, single point | 90 min | inhibition, % at 9.99 µM | 350,000 compounds, 0.05% hits | AID 651711, 2012;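 active = mean replicate inhibition above about 25%, with every replicate also reaching it, limit read from the data, passing the limit was not always enough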
Target sequence (Q15084 whole entry, looked up): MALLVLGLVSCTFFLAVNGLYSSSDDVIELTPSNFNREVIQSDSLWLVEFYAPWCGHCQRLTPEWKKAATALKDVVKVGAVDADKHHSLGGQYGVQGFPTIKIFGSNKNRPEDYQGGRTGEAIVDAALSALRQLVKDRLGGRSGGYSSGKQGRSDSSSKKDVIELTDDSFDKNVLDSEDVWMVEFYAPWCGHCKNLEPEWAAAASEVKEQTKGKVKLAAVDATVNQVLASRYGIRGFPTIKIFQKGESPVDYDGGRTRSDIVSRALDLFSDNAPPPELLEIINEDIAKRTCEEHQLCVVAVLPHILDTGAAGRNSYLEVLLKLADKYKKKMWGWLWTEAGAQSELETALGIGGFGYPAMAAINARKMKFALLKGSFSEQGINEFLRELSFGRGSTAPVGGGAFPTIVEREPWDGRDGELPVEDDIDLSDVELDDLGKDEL
The depositor's hits bear a star; . = not tested or not shown; [ ] = remark or other dose. Shown are actives, neighbours in structure and some others; about 2.2% of the full set was active somewhere.

SMILES	Ecoli rRNA inh	HIV Env fusion	FN deposit inh	PvdQ acylase	PDI inh	ERp5 inh
CC(C)NC(=O)Nc1ccc2c(c1)CC(=O)N([C@H](C)CO)C[C@H](C)[C@H](CN(C)S(=O)(=O)c1ccccc1)O2	-4	65*[16.7 µM]	.	.	.	1
CC(C)NC(=O)Nc1ccc2c(c1)C(=O)N([C@H](C)CO)C[C@@H](C)[C@@H](CN(C)C(=O)Nc1ccc(C(F)(F)F)cc1)OCCCC[C@@H](C)O2	2	72*[16.7 µM]	.	.	.	0
CCCNC(=O)C[C@@H]1C[C@H]2c3cc(NC(=O)c4cccnc4)ccc3O[C@H]2[C@H](CO)O1	0	71*[16.7 µM]	8	.	.	.
O=S1(=O)CCO[C@H]2Cc3ccccc3[C@H]2N1Cc1cccc(F)c1	-43	2	-7	-12	2	4
COC(=O)c1c(-c2ccc(OC)cc2)sc2cc(OC)c(OC)cc12	-24*	-20	1	-18	-3	-5
O=C(c1cnc(N2CCN(c3ncccn3)CC2)c2ccccc12)N1CCN(c2ncccn2)CC1	.	5	-5	-11	1	.
C=CCOc1c(Br)cc(CNc2ccc(NC(=O)C(C)C)c(OC)c2)cc1OC	.	90*	-4	-7	3	.
NC(=O)c1c(NC(=O)c2ccccc2C(=O)O)sc2c1CCCC2	4	2	0	-16	12	1
C[C@@H]1CN([C@H](C)CO)C(=O)c2cc(NS(=O)(=O)c3ccccc3)ccc2O[C@@H](C)CCCCO[C@H]1CN(C)C(=O)c1ccccc1	2	.	-5	.	.	1
CNC[C@H]1Oc2ncc(-c3ccccc3C)cc2C(=O)N([C@@H](C)CO)C[C@H]1C	5	12[16.7 µM]	.	.	.	0
O=C(CCc1nc2ccccc2s1)c1ccccc1	.	-8	-3	7	13	.
COc1ccccc1-c1ccc(SCc2ccc(C)cc2)nn1	-12	-21	0	-1	0	3
COc1ccc2c3c([nH]c2c1)[C@H](CO)N(C(=O)NC(C)C)CC31CN(C(=O)NC2CCCC2)C1	1	.	.	.	.	.
S=c1nc[nH]c2c1[nH]c1ccc(Cl)cc12	3	69*	-9	-17	-2	4
CCOC(=O)c1cnc(-c2ccccc2)nc1N	-1	.	.	77*	0	2
COc1ccc(S(=O)(=O)NCc2ccco2)c2ccccc12	-26*	.	4	4	11	-6
O=C(Cc1c(F)cccc1Cl)Nc1cc(S(=O)(=O)N2CCOCC2)ccc1N1CCCC1	8	.	0	-14	19	5
N#Cc1cccc(-c2ccc([C@H]3[C@H](CO)N4CCCCN(C(=O)Nc5ccc(F)cc5)C[C@@H]34)cc2)c1	-37	.	.	.	.	-6
COC(=O)c1nn(-c2ccccc2)c(Sc2ccc(Cl)cc2)c1/C=N/O	.	.	.	-11	2	.
CCc1nc(N2CCCCC2C)c2oc3ccccc3c2n1 (configuration not stated)	.	75*	-3	-8	-1	.
CC1(C(=O)NCc2ccccc2)CSCC(=O)N1CCc1c[nH]c2ccccc12 (configuration not stated)	-41*	37	-5	.	.	3
COCCCNC(=O)CN(CCc1ccccc1)S(=O)(=O)c1ccc(OC)cc1	-24*	15	2	5	11	1
COc1ccccc1-c1cn(CC[C@@H]2CC[C@H](NC(=O)CCN3CCCCC3)[C@H](CO)O2)nn1	3	7[16.7 µM]	10	.	.	10
CCN1C(=O)S/C(=C/c2ccc(Sc3nc4ccccc4[nH]3)o2)C1=O	-23*	62*	-3	-4	-1	-1
C[C@H](O)[C@@H]1CN2CCc3c([nH]c4c(-c5ccccc5)cccc34)[C@@H]2C[C@@H]1N(C)C(=S)NCCc1ccccc1	-30*	2	2	.	.	4
CCc1ccc(C(=O)CN2C(=O)NC3(CCOc4ccccc43)C2=O)s1 (configuration not stated)	.	11	12	-2	-1	-8
C/[N+]([O-])=C/c1c(OCc2ccccc2)ccc2ccccc12	-36*	4	7	8	6	2

Compound activity from PubChem BioAssay.
